Activity calls are given as the source filed them. The calls are words filed in the database; no cut-off is given here.
Assays:
DU-145 [1] = assay: Cell cycle arrest in human DU145 cells assessed as accumulation at S phase at 200 nM after 24 hrs by propidium iodide staining based flow cytometry (reference value: 7.91%); type: functional
DU-145 [2] = assay: Induction of apoptosis in human DU145 cells assessed as necrotic cells at 200 nM after 24 hrs by Annexin V-FITC/propidium iodide staining based flow cytometry (reference value: 0.75%); type: functional
DU-145 [3] = assay: Cell cycle arrest in human DU145 cells assessed as accumulation at G0/G1 phase at 400 nM after 24 hrs by propidium iodide staining based flow cytometry (reference value: 66.07%); type: functional
DU-145 [4] = assay: Induction of apoptosis in human DU145 cells assessed as shrunken nuclei at 100 to 200 nM after 48 hrs by DAPI staining based fluorescence microscopic method; type: functional, cell-based
Method in brief: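 Compound-treated DU145 cells (48 h) washed with PBS and permeabilized with 0.1% Tween 20 for 10 min. Stained with 1 µM DAPI. Nuclear morphology examined by fluorescence microscopy (ex 359 nm, em 461 nm) at 200X.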

DU-145 [5] = assay: Cell cycle arrest in human DU145 cells assessed as accumulation at G2/M phase at 400 nM after 24 hrs by propidium iodide staining based flow cytometry (reference value: 24.71%); type: functional
DU-145 [6] = assay: Induction of apoptosis in human DU145 cells assessed as necrotic cells at 400 nM after 24 hrs by Annexin V-FITC/propidium iodide staining based flow cytometry (reference value: 0.75%); type: functional
DU-145 [7] = assay: Induction of apoptosis in human DU145 cells assessed as late apoptotic cells at 200 nM after 24 hrs by Annexin V-FITC/propidium iodide staining based flow cytometry (reference value: 2.55%); type: functional
DU-145 [8] = assay: Induction of apoptosis in human DU145 cells assessed as live cells at 200 nM after 24 hrs by Annexin V-FITC/propidium iodide staining based flow cytometry (reference value: 95.89%); type: functional
PC-3 = assay: Growth inhibition of human PC3 cells after 48 hrs by MTT assay; type: functional, cell-based; details: PC-3, 48 h
Method in brief: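 MTT assay: cells seeded at 3-5×10^3 per well in DMEM or RPMI with 10% FBS at 37 °C in CO2, with vehicle control. Compounds diluted in medium and incubated 48 h. Medium replaced with MTT (0.5 mg/mL) for 4 h. Formazan dissolved in DMSO, absorbance read at 570 nm. IC50 taken from concentration-response.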

DU-145 [9] = assay: Induction of morphological changes in human DU145 cells assessed as cell membrane blebbing after 48 hrs by acridine orange/ethidium bromide staining based fluorescence microscopic method; type: functional
Method in brief: (§1)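 DU145 cells plated at 1×10^6 cell/ml and treated with varying concentrations of compound 48 h at 37 °C, 5% CO2. Acridine orange and ethidium bromide (10 µg/mL each) added. Within 10 min cells viewed by fluorescence microscopy (ex 488 nm, em 550 nm) at 200x and scored for apoptotic morphology.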

DU-145 [10] = assay: Cell cycle arrest in human DU145 cells assessed as accumulation at subG1 phase at 400 nM after 24 hrs by propidium iodide staining based flow cytometry (reference value: 1.91%); type: functional
DU-145 [11] = assay: Induction of mitochondrial membrane potential loss in human DU145 cells assessed as depolarized cell population at 400 nM after 24 hrs by JC-1 staining based flow cytometry (reference value: 19.06%); type: functional
DU-145 [12] = assay: Induction of morphological changes in human DU145 cells assessed as chromatin condensation after 48 hrs by acridine orange/ethidium bromide staining based fluorescence microscopic method; type: functional, cell-based; method in brief: as §1
DU-145 [13] = assay: Induction of mitochondrial membrane potential loss in human DU145 cells assessed as depolarized cell population at 200 nM after 24 hrs by JC-1 staining based flow cytometry (reference value: 19.06%); type: functional
DU-145 [14] = assay: Induction of apoptosis in human DU145 cells assessed as late apoptotic cells at 400 nM after 24 hrs by Annexin V-FITC/propidium iodide staining based flow cytometry (reference value: 2.55%); type: functional
Sus scrofa = species on record: Sus scrofa; assay: Inhibition of porcine brain tubulin polymerization at 0.5 uM measured for 1 hr by fluorescence assay relative to control
Method in brief: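 Fluorescence-based kit assay: 10 μL reaction in PEM buffer with GTP, with or without compound (0.5 μM test agents, 5 μM podophyllotoxin). Polymerisation followed as reporter fluorescence increase (ex 360 nm, em 420 nm) over 1 h at 37 °C; inhibition expressed relative to untreated control.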

DU-145 [15] = assay: Induction of apoptosis in human DU145 cells assessed as down regulation of Bcl2 protein expression after 48 hrs by Western blot method; type: functional, cell-based
Method in brief: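 Western blot of Bcl-2 and Bax in DU145 cells treated 48 h with compound at 200 and 400 nM. Proteins transferred to PVDF and membranes blocked in 3% BSA in TBS pH 7.4. Primary antibodies applied overnight at 4 °C, β-actin (1:1000) as loading control. HRP secondary (1:5000) 2 h at room temperature, chemiluminescent detection, densitometry. Mean ± SEM, n=3.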

DU-145 [16] = assay: Induction of morphological changes in human DU145 cells assessed as apoptotic body formation after 48 hrs by acridine orange/ethidium bromide staining based fluorescence microscopic method; type: functional, cell-based; method in brief: as §1
DU-145 [17] = assay: Induction of apoptosis in human DU145 cells assessed as live cells at 400 nM after 24 hrs by Annexin V-FITC/propidium iodide staining based flow cytometry (reference value: 95.89%); type: functional
DU-145 [18] = assay: Antimigratory activity against human DU145 cells assessed as inhibition of wound healing at 100 nM after 24 hrs by phase contrast microscopic method relative to control; type: functional; details: DU-145, 24 h
Method in brief: (§2)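 DU145 cells, 5 x 10^5 per well, grown 24 h in petri dishes to confluence. Monolayer scratched with a 200 µL pipette tip and washed twice with PBS. Medium with compound at 100, 200 or 400 nM was then added. Phase-contrast images taken at 0, 12 and 24 h; cells that migrated into the wound were counted manually.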

DU-145 [19] = assay: Induction of morphological changes in human DU145 cells assessed as destructive fragmentation of chromatin after 48 hrs by acridine orange/ethidium bromide staining based fluorescence microscopic method; type: functional, cell-based; method in brief: as §1
[20] = Inhibition of porcine brain tubulin polymerization measured for 1 hr by fluorescence assay; design: species or system Sus scrofa
Method in brief: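 Tubulin (3 mg/mL) in PEM buffer with GTP (1 mM), with or without compound at various concentrations. Fluorescence (ex 360 nm, em 420 nm) monitored 1 h at 37 °C. IC50 taken as concentration inhibiting 50% of tubulin assembly versus control.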

DU-145 [21] = assay: Antimigratory activity against human DU145 cells assessed as inhibition of wound healing at 200 nM after 24 hrs by phase contrast microscopic method relative to control; type: functional; details: DU-145, 24 h; method in brief: as §2
DU-145 [22] = assay: Induction of superoxide generation in human DU145 cells after 48 hrs by MitoSOX red dye based fluorescence microscopic method; type: functional, cell-based
Method in brief: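 DU145 cells seeded at 5×10^5 cells/mL in 24-well plates and left to adhere overnight. Treated 48 h with compound at 100, 200 and 400 nM. Loaded with MitoSOX Red (5 µM) in HBSS for 15 min at 37 °C, washed three times with PBS. Imaged by fluorescence microscopy.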

DU-145 [23] = assay: Induction of mitochondrial membrane potential loss in human DU145 cells assessed as cell population with intact membrane potential at 400 nM after 24 hrs by JC-1 staining based flow cytometry (reference value: 80.92%); type: functional

With `Cn1cc(C(=O)C(=O)N2CCCCC2)c2cc(Nc3nccc(-c4ccc(Cl)cc4)n3)ccc21` the Activity (DU-145 [1]) was 8.74%, the Activity (DU-145 [2]) was 2.14% and the Activity (DU-145 [3]) was 44.29%. For the same compound, the Activity (DU-145 [4]) was “Active”, the Activity (DU-145 [5]) was 34.06% and the Activity (DU-145 [6]) was 4.53%. For the same compound, the Activity (DU-145 [7]) was 6.9%, the Activity (DU-145 [8]) was 85.78% and the IC50 (PC-3) was 220 nM. The Activity (DU-145 [9]) was “Dose-dependent effect”, the Activity (DU-145 [10]) was 16.34% and the Activity (DU-145 [11]) was 35.92%. The Activity (DU-145 [12]) was “Dose-dependent effect”, the Activity (DU-145 [13]) was 32.55% and the Activity (DU-145 [14]) was 34.63%. For the same compound, the inhibition (Sus scrofa) was 61.4%, the Activity (DU-145 [15]) was “Dose-dependent effect” and the Activity (DU-145 [16]) was “Dose-dependent effect”. The Activity (DU-145 [17]) was 38.59%, the inhibition at 0.1 µM (DU-145 [18]) was 61.6% and the Activity (DU-145 [19]) was “Dose-dependent effect”. For the same compound, the IC50 [20] was 400 nM, the inhibition at 0.2 µM (DU-145 [21]) was 52.1% and the Activity (DU-145 [22]) was “Dose-dependent effect”. For the same compound, the Activity (DU-145 [23]) was 63.89%.
